# Measured values as given in ChEMBL document CHEMBL1212735, “Metronidazole resistance in Prevotella spp. and description of a new nim gene in Prevotella baroniae” (2010).
# Legend:
# Format in all cases: functional
# Prevotella baroniae [1] = assay: Antimicrobial activity against Prevotella baroniae LBN 427 expressing nimI gene assessed as inhibition of growth after three consecutive subcultures on compound free medium by agar dilution method; conditions: Segatella baroniae
# How it was run: (§1)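 Stability of induced resistance: metronidazole-selected isolates were subcultured three consecutive times on drug-free brucella blood agar (5% sheep blood, hemin, vitamin K1) under anaerobic conditions, then MIC was redetermined by CLSI agar dilution. Resistance was called stable if the MIC held within ±1 dilution. Duplicate experiments.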
# Prevotella baroniae [2] = assay: Antimicrobial activity against Prevotella baroniae LBN 475 expressing nimI gene assessed as inhibition of growth after three consecutive subcultures on compound free medium by agar dilution method; conditions: Segatella baroniae; how it was run: as §1
# Prevotella bivia [3] = assay: Antimicrobial activity against Prevotella bivia LBN 467 deficient in nimI gene assessed as inhibition of growth after three consecutive subcultures on compound free medium by agar dilution method
# How it was run: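 Resistance induction: bacterial suspensions were plated on supplemented brucella blood agar with rising metronidazole concentrations. Colonies from the highest concentration were tested by agar dilution. MIC was then redetermined after three consecutive subcultures on drug-free agar. Resistance counted as stable if the MIC held within ±1 dilution. Anaerobic growth at 37°C. Duplicate experiments.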
# Prevotella nanceiensis [4] = assay: Antimicrobial activity against Prevotella nanceiensis LBN 410 deficient in nimI gene assessed as inhibition of growth after three consecutive subcultures on compound free medium by agar dilution method; conditions: Hoylesella nanceiensis; how it was run: as §1
# Prevotella baroniae [5] = assay: Antimicrobial activity against Prevotella baroniae LBN 466 expressing nim gene assessed as inhibition of growth at 48 hrs by agar dilution method; conditions: Segatella baroniae, LBN 466, 48 h
# How it was run: (§2)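 Metronidazole MIC by agar dilution (CLSI M11-A7) on brucella agar with 5% sheep blood, hemin and vitamin K1. Plates were read after 48 h at 35°C under anaerobic conditions. Susceptible was MIC ≤ 4 μg/ml and resistant MIC ≥ 8 μg/ml (EUCAST). B. fragilis ATCC 25285T and B. thetaiotaomicron ATCC 29741 were run as controls. Duplicate assays.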
# Prevotella bivia [6] = assay: Antimicrobial activity against Prevotella bivia LBN 334 deficient in nim gene assessed as inhibition of growth at 48 hrs by agar dilution method; conditions: LBN 334, 48 h; how it was run: as §2
# Prevotella bivia [7] = assay: Antimicrobial activity against Prevotella bivia LBN 361 deficient in nim gene assessed as inhibition of growth at 48 hrs by agar dilution method; conditions: LBN 361, 48 h; how it was run: as §2
# Prevotella bivia [8] = assay: Antimicrobial activity against Prevotella bivia LBN 374 deficient in nim gene assessed as inhibition of growth at 48 hrs by agar dilution method; conditions: LBN 374, 48 h; how it was run: as §2
# Prevotella bivia [9] = assay: Antimicrobial activity against Prevotella bivia LBN 478 deficient in nim gene assessed as inhibition of growth at 48 hrs by agar dilution method; conditions: LBN 478, 48 h; how it was run: as §2
# Prevotella bivia [10] = assay: Antimicrobial activity against Prevotella bivia LBP 52 deficient in nim gene assessed as inhibition of growth at 48 hrs by agar dilution method; conditions: LBP 52, 48 h; how it was run: as §2
# Prevotella nanceiensis [11] = assay: Antimicrobial activity against Prevotella nanceiensis LBN 298 deficient in nim gene assessed as inhibition of growth at 48 hrs by Etest method; conditions: Hoylesella nanceiensis, LBN 298, 48 h
# How it was run: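 Metronidazole Etest, per the manufacturer's instructions, on brucella blood agar with hemin and vitamin K1. Read after 48 h at 35°C under anaerobic conditions. Breakpoints were ≤ 4 μg/ml susceptible and ≥ 8 μg/ml resistant (EUCAST). Duplicate assays.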
# Prevotella bivia [12] = assay: Antimicrobial activity against slow growing colonies of Prevotella bivia LBN 333 deficient in nim gene assessed as inhibition of growth at 48 hrs by agar dilution method; conditions: LBN 333, 48 h
# How it was run: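 Slowly growing colonies inside the Etest inhibition zone, seen after prolonged incubation (an additional 72 h after the 48 h reading), were subcultured without antibiotic. They were then retested for metronidazole MIC by agar dilution on supplemented brucella blood agar under anaerobic conditions.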
# Prevotella bivia [13] = assay: Antimicrobial activity against slow growing colonies of Prevotella bivia LBN 365 deficient in nim gene assessed as inhibition of growth at 48 hrs by agar dilution method; conditions: LBN 365, 48 h
# How it was run: (§3)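 Metronidazole MIC by agar dilution per CLSI M11-A7 on brucella agar with 5% sheep blood, hemin and vitamin K1. Plates incubated anaerobically at 35°C and read at 48 h, with a second reading after a further 72 h. B. fragilis ATCC 25285T and B. thetaiotaomicron ATCC 29741 served as controls. Done in duplicate; EUCAST breakpoints applied (S ≤4, R ≥8 μg/ml).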
# Prevotella bivia [14] = assay: Antimicrobial activity against slow growing colonies of Prevotella bivia LBP 52 deficient in nim gene assessed as inhibition of growth at 48 hrs by agar dilution method; conditions: LBP 52, 48 h; how it was run: as §3
compound,measurement,setting,value
Cc1ncc([N+](=O)[O-])n1CCO [METRONIDAZOLE],MIC,Prevotella baroniae [1],128 mg/L
same,MIC,Prevotella baroniae [2],256 mg/L
same,MIC,Prevotella bivia [3],> 256 mg/L
same,MIC,Prevotella nanceiensis [4],256 mg/L
same,MIC,Prevotella baroniae [5],2 mg/L
same,MIC,Prevotella bivia [6],2 mg/L
same,MIC,Prevotella bivia [7],2 mg/L
same,MIC,Prevotella bivia [8],2 mg/L
same,MIC,Prevotella bivia [9],4 mg/L
same,MIC,Prevotella bivia [10],4 mg/L
same,MIC,Prevotella nanceiensis [11],4 mg/L
same,MIC,Prevotella bivia [12],32 mg/L
same,MIC,Prevotella bivia [13],8 mg/L
same,MIC,Prevotella bivia [14],16 mg/L
